Data: ChEMBL document CHEMBL1157082, “Sesquiterpenes from Oplopanax horridus” (J Nat Prod, 2010)
Values after ≈ are worked out from the molar mass of the structure shown.

How the values were obtained:
[1] = test system: Mycobacterium tuberculosis; assay: Antituberculosis activity against Mycobacterium tuberculosis Erdman by microplate alamar blue assay; format: functional
Summary of the method: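 MIC read by microplate Alamar Blue assay against virulent M. tuberculosis Erdman (ATCC 35801). Rifampin served as positive control. Crude fractions were scored as percent inhibition at several concentrations, and pure isolates as MICs.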

Vero = assay: Cytotoxicity against african green monkey Vero cells; format: cell-based; details: chlorocebus sabaeus
Summary of the method: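 IC50 in Vero cells, run alongside the MIC assay. Test concentrations were at or below 1% of the maximum achievable stock concentration in DMSO.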

[2] = Selectivity index, ratio of IC50 for african green monkey Vero cells to MIC for Mycobacterium tuberculosis Erdman; format: functional
[3] = test system: Mycobacterium tuberculosis; assay: Antituberculosis activity against Mycobacterium tuberculosis H37Ra by microplate alamar blue assay; format: functional

Structure (SMILES)	MIC [1] [µg/mL]	Activity (Vero)	Selectivity Index [2]	MIC [3] [µg/mL]
C=C[C@@](C)(O)CC[C@@H](O)[C@]1(C)CC[C@H](C(C)(C)O)O1 (relative stereo) [NEROPLOFUROL]	> 128	Non-toxic		
C=C[C@@H](O)C#CC#C[C@@H](O)/C=C\CCCCCCC [FALCARINDIOL]	6.2 (≈ 23.8 µM)	Non-toxic		
C=CC1(C)CC/C=C(/C)CCC(C(C)(C)O)O1 (stereo not given) [NEROPLOMACROL]	> 128	Non-toxic		
CCCCCCC/C=C\[C@H](O)C#CC#C[C@@H](O)CC [OPLOPANDIOL]	61.5 (≈ 234 µM)	Non-toxic	6.2	
c1cc2c(cc1[C@H]1OC[C@H]3[C@@H]1CO[C@@H]3c1ccc3c(c1)OCO3)OCO2 [SESAMIN]				> 200
